Data as given in ChEMBL document CHEMBL1154688, “Selective Kv1.5 blockers: development of (R)-1-(methylsulfonylamino)-3-[2-(4-methoxyphenyl)ethyl]-4-(4-methoxyphenyl)-2-imidazolidinone (KVI-020/WYE-160020) as a potential treatment for atrial arrhythmia” (J Med Chem, 2009).
Values after ≈ are worked out from the molar mass of the structure shown. Blank lines part the entries; values can stand above or below the compound they belong to.

Assays:
[1] = target: Potassium voltage-gated channel subfamily A member 5 (Homo sapiens, UniProt P22460); experiment: Inhibition of human Kv1.5 expressed in CHO cells by patch-clamp technique; format: cell-based
Procedure, shortened: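 Human Kv1.5 stably expressed in CHO cells. IC50 was determined by automated patch clamp on the IonWorks platform.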

[2] = Aqueous solubility at pH 7.4 by direct UV method; format: physicochemical; conditions: aqueous medium
Procedure, shortened: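 Solubility measured in pH 7.4 buffer with direct UV read-out.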

[3] = Metabolic stability in human liver microsomes assessed as half life; format: ADME, Microsome
Procedure, shortened: (§1)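 Test compound at 1 μM incubated with 1 mg/mL male beagle dog or male human liver microsomal protein. Half-life was determined from compound loss.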

[4] = target: CYP3A4 (Homo sapiens, UniProt P08684); experiment: Inhibition of CYP3A4 at 3 uM by fluorescent method; format: ADME
Procedure, shortened: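 CYP3A4 inhibition measured by a fluorescent method.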

[5] = target: Voltage-gated inwardly rectifying potassium channel KCNH2 (Homo sapiens, UniProt Q12809); experiment: Inhibition of human ERG by patch-clamp technique
[6] = target: Sodium channel protein type 5 subunit alpha (Homo sapiens, UniProt Q14524); experiment: Inhibition of Nav1.5 expressed in CHO cells by patch-clamp technique; format: cell-based
Procedure, shortened: (§2)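 Electrophysiology IC50 measured in stably transfected cell lines: CHO for Nav1.5, Kv1.1, Kv1.3 and Kv4.3, and HEK for Cav1.3 and Cav1.2.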

[7] = target: Potassium voltage-gated channel subfamily A member 1 (Homo sapiens, UniProt Q09470); experiment: Inhibition of Kv1.1 expressed in CHO cells by patch-clamp technique; format: cell-based; procedure, shortened: as §2
[8] = target: Potassium voltage-gated channel subfamily A member 3 (Homo sapiens, UniProt P22001); experiment: Inhibition of Kv1.3 expressed in CHO cells by patch-clamp technique; format: cell-based; procedure, shortened: as §2
[9] = target: T1, A-type voltage-gated potassium channel KCND3 (Homo sapiens, UniProt Q9UK17); experiment: Inhibition of Kv4.3 expressed in CHO cells by patch-clamp technique; format: cell-based; procedure, shortened: as §2
T1 sequence (Q9UK17 whole entry): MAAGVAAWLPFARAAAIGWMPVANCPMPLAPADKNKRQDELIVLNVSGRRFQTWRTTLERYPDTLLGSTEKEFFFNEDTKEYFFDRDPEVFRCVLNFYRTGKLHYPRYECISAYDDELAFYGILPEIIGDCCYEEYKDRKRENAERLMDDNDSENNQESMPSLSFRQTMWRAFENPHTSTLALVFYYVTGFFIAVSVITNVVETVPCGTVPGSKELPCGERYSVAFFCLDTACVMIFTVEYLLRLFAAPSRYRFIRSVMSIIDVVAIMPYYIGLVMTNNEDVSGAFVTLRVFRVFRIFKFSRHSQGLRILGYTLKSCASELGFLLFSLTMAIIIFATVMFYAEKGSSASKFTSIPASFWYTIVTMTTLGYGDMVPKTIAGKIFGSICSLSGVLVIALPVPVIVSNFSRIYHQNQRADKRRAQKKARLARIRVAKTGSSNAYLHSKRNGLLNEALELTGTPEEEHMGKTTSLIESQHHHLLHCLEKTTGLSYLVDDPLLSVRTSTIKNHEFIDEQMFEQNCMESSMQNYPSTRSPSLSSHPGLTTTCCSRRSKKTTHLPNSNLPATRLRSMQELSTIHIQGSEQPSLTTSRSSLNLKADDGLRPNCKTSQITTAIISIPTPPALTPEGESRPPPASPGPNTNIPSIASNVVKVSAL

[10] = Metabolic stability in Beagle dog liver microsomes assessed as half life; format: ADME, Canis lupus familiaris, Microsome; procedure, shortened: as §1
[11] = target: Cytochrome P450 3A4 (Homo sapiens, UniProt P08684); experiment: Inhibition of CYP3A4 in human liver microsomes; format: ADME, Microsome
Procedure, shortened: (§3)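 Reversible inhibition assayed in human liver microsomes at 0.2 mg/mL protein with probe substrates. CYP3A4 used 2.5 μM midazolam and, separately, 50 μM testosterone. CYP2D6 used 10 μM bufuralol. CYP2C9 used 10 μM diclofenac. IC50 was determined.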

[12] = target: Cytochrome P450 2D6 (Homo sapiens, UniProt P10635); experiment: Inhibition of CYP2D6 in human liver microsomes; format: ADME, Microsome; procedure, shortened: as §3
[13] = target: Cytochrome P450 2C9 (Homo sapiens, UniProt P11712); experiment: Inhibition of CYP2C9 in human liver microsomes; format: ADME, Microsome; procedure, shortened: as §3
[14] = Permeability from apical to basolateral side in human Caco-2 cells at pH 7.4; format: ADME, cell-based; conditions: Caco-2, pH 7.4, read-out: permeability
Procedure, shortened: (§4)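 Caco-2 monolayers at pH 7.4. Bidirectional transport was measured from apical to basolateral and from basolateral to apical. Apparent permeability was reported in cm/s.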

[15] = Permeability from basolateral to apical side in human Caco-2 cells at pH 7.4; format: ADME, cell-based; conditions: Caco-2, pH 7.4, read-out: permeability; procedure, shortened: as §4
[16] = Protein binding in Beagle dog plasma by equilibrium dialysis; format: ADME, cell-free, Canis lupus familiaris; conditions: read-out: PPB (converted)
Procedure, shortened: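 Tritium-labelled compound at 500 ng/mL in male beagle dog or male human plasma. Bound fraction was determined by equilibrium dialysis.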

[17] = Plasma clearance in Beagle dog at 3 mg/kg, iv; format: ADME, organism-based, Canis lupus familiaris; set-up: dose 3 mg/kg, route intravenous
Procedure, shortened: (§5)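 Male beagles; single 30 min intravenous infusion at 3 mg/kg. Plasma clearance, steady-state volume of distribution, elimination half-life and AUC were derived from the plasma concentration–time profile.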

[18] = Volume of distribution at steady state in Beagle dog at 3 mg/kg, iv; format: ADME, organism-based, Canis lupus familiaris; set-up: dose 3 mg/kg, route intravenous; conditions: in vivo, read-out: Vdss; procedure, shortened: as §5
[19] = Half life in Beagle dog at 3 mg/kg, iv; format: ADME, organism-based, Canis lupus familiaris; set-up: dose 3 mg/kg, route intravenous; conditions: in vivo; procedure, shortened: as §5
[20] = AUC in Beagle dog at 3 mg/kg, iv; format: ADME, organism-based, Canis lupus familiaris; set-up: dose 3 mg/kg, route intravenous; conditions: plasma; procedure, shortened: as §5
[21] = Cmax in Beagle dog at 3 mg/kg, po; format: ADME, organism-based, Canis lupus familiaris; set-up: dose 3 mg/kg, route oral; conditions: in vivo
Procedure, shortened: (§6)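 Male beagles dosed orally at 3 mg/kg. Cmax, Tmax, half-life and AUC were taken from plasma levels.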

[22] = Tmax in Beagle dog at 3 mg/kg, po; format: ADME, organism-based, Canis lupus familiaris; set-up: dose 3 mg/kg, route oral; conditions: in vivo; procedure, shortened: as §6
[23] = Half life in Beagle dog at 3 mg/kg, po; format: ADME, organism-based, Canis lupus familiaris; set-up: dose 3 mg/kg, route oral; conditions: in vivo; procedure, shortened: as §6
[24] = AUC in Beagle dog at 3 mg/kg, po; format: ADME, organism-based, Canis lupus familiaris; set-up: dose 3 mg/kg, route oral; conditions: plasma; procedure, shortened: as §6
[25] = Oral bioavailability in Beagle dog at 3 mg/kg; format: ADME, organism-based, Canis lupus familiaris; conditions: in vivo; procedure, shortened: as §6
[26] = system: Canis familiaris; experiment: Plasma concentration in Beagle dog at 1.9 mg/kg, iv; format: ADME, organism-based, Canis lupus familiaris; set-up: dose 1.9 mg/kg, route intravenous; conditions: in vivo
[27] = system: Canis familiaris; experiment: Plasma concentration in Beagle dog at 6.3 mg/kg, iv; format: ADME, organism-based, Canis lupus familiaris; set-up: dose 6.3 mg/kg, route intravenous; conditions: in vivo
[28] = species: Canis familiaris; experiment: Antiarrhythmic activity in Beagle dog prolongation of atrial effective refractory period at steady state plasma concentrations of 4.6 uM; format: functional, Canis lupus familiaris, Heart
[29] = species: Canis familiaris; experiment: Antiarrhythmic activity in Beagle dog prolongation of atrial effective refractory period at steady state plasma concentrations of 23 uM; format: functional, Canis lupus familiaris, Heart
[30] = system: Canis familiaris; experiment: Antiarrhythmic activity in Beagle dog atrial/ventricular tachypacing model assessed as decrease in atrial fibrillation at 3 mg/kg, po after 5 to 10 mins; format: functional, Canis lupus familiaris, Heart; set-up: scale not given: the % may be the effect or the level left
[31] = system: Canis familiaris; experiment: Antiarrhythmic activity in Beagle dog atrial/ventricular tachypacing model assessed as decrease in atrial fibrillation at 3 mg/kg, po; format: functional, Canis lupus familiaris, Heart; set-up: scale not given: the % may be the effect or the level left
[32] = system: Canis familiaris; experiment: Antiarrhythmic activity in Beagle dog atrial/ventricular tachypacing model assessed as decrease in total atrial fibrillation at 3 mg/kg, po; format: functional, Canis lupus familiaris, Heart; set-up: scale not given: the % may be the effect or the level left
[33] = target: Voltage-dependent L-type calcium channel subunit alpha-1D (Homo sapiens, UniProt Q01668); experiment: Inhibition of Cav1.3 expressed in HEK cells by patch-clamp technique
[34] = target: Voltage-dependent L-type calcium channel subunit alpha-1C (Homo sapiens, UniProt Q13936); experiment: Inhibition of Cav1.2 expressed in HEK cells by patch-clamp technique

Voltage-gated inwardly rectifying potassium channel KCNH2, sequence (Q12809 whole entry): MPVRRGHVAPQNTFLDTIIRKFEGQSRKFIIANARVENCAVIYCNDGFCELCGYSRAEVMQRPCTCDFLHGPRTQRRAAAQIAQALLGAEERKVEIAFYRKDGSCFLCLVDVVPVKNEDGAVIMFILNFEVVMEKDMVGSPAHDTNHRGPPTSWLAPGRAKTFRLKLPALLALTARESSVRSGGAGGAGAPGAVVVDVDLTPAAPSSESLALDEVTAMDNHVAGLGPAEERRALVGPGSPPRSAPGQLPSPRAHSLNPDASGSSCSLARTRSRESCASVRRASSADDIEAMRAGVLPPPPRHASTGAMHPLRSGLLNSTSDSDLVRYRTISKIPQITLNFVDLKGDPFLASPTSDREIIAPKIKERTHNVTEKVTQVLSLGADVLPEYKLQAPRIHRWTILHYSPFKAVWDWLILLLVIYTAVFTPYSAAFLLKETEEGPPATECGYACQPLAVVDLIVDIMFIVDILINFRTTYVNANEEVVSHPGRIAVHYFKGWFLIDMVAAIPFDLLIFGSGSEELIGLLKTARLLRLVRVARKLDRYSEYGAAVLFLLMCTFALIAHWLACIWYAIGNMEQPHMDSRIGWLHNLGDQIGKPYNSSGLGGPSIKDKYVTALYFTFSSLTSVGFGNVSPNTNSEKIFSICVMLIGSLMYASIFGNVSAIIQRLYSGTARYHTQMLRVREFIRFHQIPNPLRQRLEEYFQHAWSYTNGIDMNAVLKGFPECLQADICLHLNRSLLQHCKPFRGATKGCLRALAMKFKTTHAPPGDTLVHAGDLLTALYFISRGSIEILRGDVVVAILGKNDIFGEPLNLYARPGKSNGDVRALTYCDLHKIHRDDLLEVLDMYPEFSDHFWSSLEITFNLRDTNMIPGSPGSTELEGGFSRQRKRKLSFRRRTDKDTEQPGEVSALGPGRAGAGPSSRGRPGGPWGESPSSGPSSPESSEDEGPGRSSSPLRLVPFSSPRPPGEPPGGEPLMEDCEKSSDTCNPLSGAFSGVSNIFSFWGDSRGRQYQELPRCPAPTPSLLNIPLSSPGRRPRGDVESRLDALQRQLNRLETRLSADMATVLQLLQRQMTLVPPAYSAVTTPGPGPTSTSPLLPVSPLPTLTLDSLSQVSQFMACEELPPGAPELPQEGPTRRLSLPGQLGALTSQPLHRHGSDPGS
CYP3A4, sequence (P08684 whole entry): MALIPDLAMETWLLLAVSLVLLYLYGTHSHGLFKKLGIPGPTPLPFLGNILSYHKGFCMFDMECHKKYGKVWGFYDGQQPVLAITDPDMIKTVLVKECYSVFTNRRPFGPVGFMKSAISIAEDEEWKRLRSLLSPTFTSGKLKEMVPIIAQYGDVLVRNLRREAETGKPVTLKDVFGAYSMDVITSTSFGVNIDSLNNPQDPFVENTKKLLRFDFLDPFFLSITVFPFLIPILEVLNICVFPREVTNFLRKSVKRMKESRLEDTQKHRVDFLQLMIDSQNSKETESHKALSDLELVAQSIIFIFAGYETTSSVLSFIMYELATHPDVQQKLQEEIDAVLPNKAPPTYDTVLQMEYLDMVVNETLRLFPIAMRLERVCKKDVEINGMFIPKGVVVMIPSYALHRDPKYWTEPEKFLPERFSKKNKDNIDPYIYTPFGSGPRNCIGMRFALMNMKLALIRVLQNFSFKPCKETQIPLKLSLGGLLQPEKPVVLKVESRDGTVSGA
Potassium voltage-gated channel subfamily A member 5, sequence (P22460 whole entry): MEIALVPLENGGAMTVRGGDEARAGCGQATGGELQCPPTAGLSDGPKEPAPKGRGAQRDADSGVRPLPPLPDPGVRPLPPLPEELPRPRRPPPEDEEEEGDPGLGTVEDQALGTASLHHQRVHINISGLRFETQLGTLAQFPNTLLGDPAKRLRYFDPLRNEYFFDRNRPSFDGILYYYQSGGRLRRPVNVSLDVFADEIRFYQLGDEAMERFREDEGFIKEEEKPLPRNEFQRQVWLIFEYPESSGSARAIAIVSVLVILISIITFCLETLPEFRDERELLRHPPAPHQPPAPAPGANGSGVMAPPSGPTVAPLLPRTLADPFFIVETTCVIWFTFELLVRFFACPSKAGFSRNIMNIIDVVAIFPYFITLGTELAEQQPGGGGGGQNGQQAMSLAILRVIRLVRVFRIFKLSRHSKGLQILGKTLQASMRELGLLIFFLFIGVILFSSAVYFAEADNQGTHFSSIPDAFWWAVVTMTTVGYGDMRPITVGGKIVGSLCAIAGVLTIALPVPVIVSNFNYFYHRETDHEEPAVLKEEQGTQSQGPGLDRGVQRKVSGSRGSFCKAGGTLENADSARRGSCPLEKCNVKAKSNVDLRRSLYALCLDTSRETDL
Voltage-dependent L-type calcium channel subunit alpha-1D, sequence (Q01668 whole entry): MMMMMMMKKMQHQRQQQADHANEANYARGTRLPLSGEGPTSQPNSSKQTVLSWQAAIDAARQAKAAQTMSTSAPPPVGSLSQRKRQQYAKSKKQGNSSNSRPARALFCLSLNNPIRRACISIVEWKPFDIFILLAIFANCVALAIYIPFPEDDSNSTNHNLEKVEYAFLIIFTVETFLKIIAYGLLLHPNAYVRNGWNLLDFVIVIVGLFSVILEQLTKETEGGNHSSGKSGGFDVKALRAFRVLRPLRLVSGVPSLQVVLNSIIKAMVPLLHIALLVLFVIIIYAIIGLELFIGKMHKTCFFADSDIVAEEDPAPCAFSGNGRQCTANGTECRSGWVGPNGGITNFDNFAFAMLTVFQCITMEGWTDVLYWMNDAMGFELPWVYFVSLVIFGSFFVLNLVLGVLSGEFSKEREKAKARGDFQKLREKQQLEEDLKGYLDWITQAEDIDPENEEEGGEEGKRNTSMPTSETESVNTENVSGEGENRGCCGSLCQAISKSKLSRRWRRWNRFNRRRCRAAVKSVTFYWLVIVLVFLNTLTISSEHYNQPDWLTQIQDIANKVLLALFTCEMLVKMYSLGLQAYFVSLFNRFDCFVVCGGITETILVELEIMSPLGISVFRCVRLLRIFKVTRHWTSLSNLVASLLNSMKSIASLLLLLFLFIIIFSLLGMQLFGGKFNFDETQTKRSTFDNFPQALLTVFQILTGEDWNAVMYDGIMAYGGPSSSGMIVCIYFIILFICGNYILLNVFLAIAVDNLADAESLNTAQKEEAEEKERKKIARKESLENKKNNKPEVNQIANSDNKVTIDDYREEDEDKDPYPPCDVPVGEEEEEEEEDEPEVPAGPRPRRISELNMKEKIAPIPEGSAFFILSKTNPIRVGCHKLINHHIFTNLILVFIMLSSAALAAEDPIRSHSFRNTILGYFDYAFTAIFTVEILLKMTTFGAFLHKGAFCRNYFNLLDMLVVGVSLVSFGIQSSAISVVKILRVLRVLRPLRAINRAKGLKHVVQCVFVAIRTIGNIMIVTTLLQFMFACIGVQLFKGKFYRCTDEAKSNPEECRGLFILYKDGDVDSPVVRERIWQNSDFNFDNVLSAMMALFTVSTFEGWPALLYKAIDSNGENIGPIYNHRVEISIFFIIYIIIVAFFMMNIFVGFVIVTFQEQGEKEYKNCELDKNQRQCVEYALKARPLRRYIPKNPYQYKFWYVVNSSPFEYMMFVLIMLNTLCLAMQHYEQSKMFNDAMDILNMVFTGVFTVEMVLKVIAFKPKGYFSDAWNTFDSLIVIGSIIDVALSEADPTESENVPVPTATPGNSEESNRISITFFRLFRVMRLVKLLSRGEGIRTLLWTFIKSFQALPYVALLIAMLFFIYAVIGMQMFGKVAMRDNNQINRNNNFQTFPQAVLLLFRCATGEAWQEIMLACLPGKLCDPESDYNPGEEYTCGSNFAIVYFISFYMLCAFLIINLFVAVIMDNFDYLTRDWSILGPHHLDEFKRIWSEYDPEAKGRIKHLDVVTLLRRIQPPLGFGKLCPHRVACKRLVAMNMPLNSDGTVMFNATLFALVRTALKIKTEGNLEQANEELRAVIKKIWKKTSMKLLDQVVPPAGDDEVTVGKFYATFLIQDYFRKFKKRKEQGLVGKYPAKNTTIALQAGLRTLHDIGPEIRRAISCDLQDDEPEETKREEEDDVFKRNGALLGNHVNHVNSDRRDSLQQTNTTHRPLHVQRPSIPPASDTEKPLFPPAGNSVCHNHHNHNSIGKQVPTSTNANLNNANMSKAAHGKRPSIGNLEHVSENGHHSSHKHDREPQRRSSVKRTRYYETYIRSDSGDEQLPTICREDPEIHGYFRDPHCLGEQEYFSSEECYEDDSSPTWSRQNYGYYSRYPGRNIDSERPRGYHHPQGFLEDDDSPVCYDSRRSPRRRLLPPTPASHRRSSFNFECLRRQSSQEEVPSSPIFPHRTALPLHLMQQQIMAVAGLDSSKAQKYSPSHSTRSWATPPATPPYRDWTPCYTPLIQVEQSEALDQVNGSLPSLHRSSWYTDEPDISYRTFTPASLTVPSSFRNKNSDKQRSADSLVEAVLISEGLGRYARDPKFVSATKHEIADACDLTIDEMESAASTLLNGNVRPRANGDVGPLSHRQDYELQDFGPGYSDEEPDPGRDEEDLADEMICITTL
Cytochrome P450 2C9, sequence (P11712 whole entry): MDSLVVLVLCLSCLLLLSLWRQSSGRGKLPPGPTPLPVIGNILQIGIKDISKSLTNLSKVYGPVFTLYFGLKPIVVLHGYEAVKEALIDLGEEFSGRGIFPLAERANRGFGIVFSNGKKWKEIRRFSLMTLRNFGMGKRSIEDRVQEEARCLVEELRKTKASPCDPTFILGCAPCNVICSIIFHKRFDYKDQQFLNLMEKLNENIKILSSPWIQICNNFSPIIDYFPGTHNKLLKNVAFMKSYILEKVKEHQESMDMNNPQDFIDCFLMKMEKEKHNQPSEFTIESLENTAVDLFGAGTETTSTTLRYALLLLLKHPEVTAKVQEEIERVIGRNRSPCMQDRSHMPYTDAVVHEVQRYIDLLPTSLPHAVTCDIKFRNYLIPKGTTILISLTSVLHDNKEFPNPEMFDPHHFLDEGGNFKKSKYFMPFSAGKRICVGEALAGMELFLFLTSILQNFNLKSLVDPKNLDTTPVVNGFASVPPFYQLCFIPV
Cytochrome P450 3A4, sequence (P08684 whole entry): as the sequence (P08684 whole entry) above

SMILES: COc1ccc(CCN2C(=O)N(NS(=O)(=O)Cc3cccnc3)C[C@@H]2c2ccc(OC)cc2)cc1
IC50 [1]: 0.6 µM
solubility [2]: 23 µg/mL (≈ 46.3 µM)
half-life [3]: 3 min
inhibition at 3 µM [4]: 90%

SMILES: COc1ccc(CCCN2C(=O)N(NS(C)(=O)=O)C[C@H]2c2ccc(OC)cc2)cc1
IC50 [1]: 0.56 µM
IC50 [5]: 14.3 µM
solubility [2]: 15 µg/mL (≈ 34.6 µM)
half-life [3]: 12 min
inhibition at 3 µM [4]: 50%

SMILES: CCOc1ccc(CCN2C(=O)N(NS(C)(=O)=O)C[C@@H]2c2ccc(OC)cc2)cc1
IC50 [1]: 0.77 µM
solubility [2]: 43 µg/mL (≈ 99.2 µM)
half-life [3]: 17 min
inhibition at 3 µM [4]: 4%

SMILES: COc1ccc(CCN2C(=O)N(NS(=O)(=O)CF)C[C@@H]2c2ccc(OC)cc2)cc1
IC50 [1]: 0.9 µM
IC50 [5]: 28.3 µM
solubility [2]: 100 µg/mL (≈ 229 µM)
half-life [3]: 13 min
inhibition at 3 µM [4]: 0%

Stronger by IC50 [1], values ahead:

IC50 [1]: 0.33 µM
solubility [2]: 100 µg/mL (≈ 238 µM)
half-life [3]: 16 min
inhibition at 3 µM [4]: 50%
SMILES: COc1ccc(CCN2C(=O)N(NS(C)(=O)=O)C[C@@H]2c2ccc(OC)cc2)cc1
IC50 [5]: 26.7 µM

IC50 [1]: 0.48 µM
solubility [2]: 65 µg/mL (≈ 155 µM)
half-life [3]: 30 min
inhibition at 3 µM [4]: 45%
IC50 [7]: 2.66 µM
IC50 [8]: 1.41 µM
IC50 [9]: 3.87 µM
half-life [10]: 11 min
IC50 [11]: 37 µM
IC50 [12]: 180 µM
IC50 [13]: 47 µM
Papp A→B [14]: 40 ×10⁻⁶ cm/s
Papp B→A [15]: 39 ×10⁻⁶ cm/s
fraction unbound [16]: 0.1
clearance [17]: 23 mL/min/kg
Vd [18]: 2.2 L/kg
half-life [19]: 72 min
AUC [20]: 2410 ng·h/mL
Cmax [21]: 469 ng/mL
Tmax [22]: 60 min
half-life [23]: 102 min
AUC [24]: 1990 ng·h/mL
bioavailability [25]: 82%
concentration [26]: 4.6 µM
concentration [27]: 23 µM
IC50 [33]: 23.4 µM
SMILES: COc1ccc(CCN2C(=O)N(NS(C)(=O)=O)C[C@H]2c2ccc(OC)cc2)cc1
IC50 [5]: 15.1 µM
IC50 [6]: > 30 µM
Activity [28]: 12%
Activity [29]: 17%
Activity [30]: 63%
Activity [31]: 55%
Activity [32]: 52%
IC50 [34]: > 30 µM

IC50 [1]: 0.34 µM
solubility [2]: 1 µg/mL (≈ 2.02 µM)
half-life [3]: 3 min
inhibition at 3 µM [4]: 82%
SMILES: COc1ccc(CCN2C(=O)N(NS(=O)(=O)Cc3ccccc3)C[C@@H]2c2ccc(OC)cc2)cc1
IC50 [5]: 4.4 µM

IC50 [1]: 0.23 µM
solubility [2]: 100 µg/mL (≈ 225 µM)
half-life [3]: 21 min
inhibition at 3 µM [4]: 7%
SMILES: COc1ccc(CCN2C(=O)N(NS(=O)(=O)CC#N)C[C@@H]2c2ccc(OC)cc2)cc1
IC50 [5]: 33 µM
